Experimental data from ChEMBL document CHEMBL4138314, “Synthesis and Evaluation of N-Phenyl-3-sulfamoyl-benzamide Derivatives as Capsid Assembly Modulators Inhibiting Hepatitis B Virus (HBV)” (J Med Chem, 2018).

Tests used:
HepG2 = assay: Cytotoxicity against human HepG2 cells after 4 to 6 days by resazurin assay; type: cell-based; conditions: hepg2
[1] = Cmax in humanized mouse at 50 mg/kg, sc for 8 days measured on day 8 post last dose by LC-MS/MS analysis; type: ADME, organism-based; design: dose 50 mg/kg, route subcutaneous; conditions: in vivo
[2] = AUC (0 to last) in C57BL/6 mouse at 50 mg/kg, sc by LC-MS/MS analysis; type: ADME, organism-based; design: dose 50 mg/kg, time 0 - last, route subcutaneous; conditions: in vivo
[3] = AUC (0 to infinity) in humanized mouse at 50 mg/kg, sc measured on day 1 post dose by LC-MS/MS analysis; type: ADME, organism-based; design: dose 50 mg/kg, time infinity, route subcutaneous; conditions: in vivo
[4] = Half life in humanized mouse at 50 mg/kg, sc measured on day 1 post dose by LC-MS/MS analysis; type: ADME, organism-based; conditions: in vivo
[5] = AUC (0 to 24 hrs) in humanized mouse at 200 mg/kg, sc measured on day 1 post dose by LC-MS/MS analysis; type: ADME, organism-based; design: dose 200 mg/kg, time < 24 hr, route subcutaneous; conditions: in vivo
[6] = AUC (0 to 24 hrs) in humanized mouse at 200 mg/kg, sc for 8 days measured on day 8 post last dose by LC-MS/MS analysis; type: ADME, organism-based; design: time < 24 hr, dose 200 mg/kg, route subcutaneous; conditions: in vivo
[7] = target: 5-hydroxytryptamine receptor 2B (Homo sapiens, UniProt P41595); assay: Antagonist activity at 5-HT2B (unknown origin) at 10 uM; type: functional
Summary of the method: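 Receptor/ion channel/transporter panel of 80 targets screened at 10 µM, giving percent effect at 5-HT2B; follow-up 5-HT2B functional testing in agonist and antagonist modes, with antagonist IC50 determined.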

[8] = Drug metabolism in human liver microsomes at 1 uM after 15 mins by LC-MS/MS analysis; type: ADME, microsome; conditions: read-out: Drug metabolism
Summary of the method: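 Compound incubated 15 min with human or mouse liver microsomes; stability expressed as percent turnover (metabolised) at 15 min.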

[9] = Tmax in humanized mouse at 200 mg/kg, sc for 8 days measured on day 8 post last dose by LC-MS/MS analysis; type: ADME, organism-based; conditions: in vivo
Salmonella typhimurium = assay: Genotoxicity in Salmonella typhimurium by Ames test; type: toxicity, organism-based; conditions: salmonella enterica subsp. enterica serovar typhimurium
[10] = AUC (0 to infinity) in humanized mouse at 200 mg/kg, sc measured on day 1 post dose by LC-MS/MS analysis; type: ADME, organism-based; design: dose 200 mg/kg, route subcutaneous, time infinity; conditions: in vivo
[11] = Cmax in C57BL/6 mouse at 10 mg/kg, po by LC-MS/MS analysis; type: ADME, organism-based; design: dose 10 mg/kg, route oral; conditions: in vivo
[12] = Cmax in C57BL/6 mouse at 50 mg/kg, sc by LC-MS/MS analysis; type: ADME, organism-based; design: dose 50 mg/kg, route subcutaneous; conditions: in vivo
[13] = Oral bioavailability in C57BL/6 mouse at 50 mg/kg by LC-MS/MS analysis; type: ADME, organism-based; conditions: in vivo
Summary of the method: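 Single-dose PK in C57BL/6 mice given compound intravenously and orally, with oral doses of 10 and 50 mg/kg. Plasma clearance, volume of distribution and oral bioavailability were derived from the plasma profiles.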

[14] = Cmax in C57BL/6 mouse at 50 mg/kg, po by LC-MS/MS analysis; type: ADME, organism-based; design: dose 50 mg/kg, route oral; conditions: in vivo

5-hydroxytryptamine receptor 2B, sequence (P41595 whole entry): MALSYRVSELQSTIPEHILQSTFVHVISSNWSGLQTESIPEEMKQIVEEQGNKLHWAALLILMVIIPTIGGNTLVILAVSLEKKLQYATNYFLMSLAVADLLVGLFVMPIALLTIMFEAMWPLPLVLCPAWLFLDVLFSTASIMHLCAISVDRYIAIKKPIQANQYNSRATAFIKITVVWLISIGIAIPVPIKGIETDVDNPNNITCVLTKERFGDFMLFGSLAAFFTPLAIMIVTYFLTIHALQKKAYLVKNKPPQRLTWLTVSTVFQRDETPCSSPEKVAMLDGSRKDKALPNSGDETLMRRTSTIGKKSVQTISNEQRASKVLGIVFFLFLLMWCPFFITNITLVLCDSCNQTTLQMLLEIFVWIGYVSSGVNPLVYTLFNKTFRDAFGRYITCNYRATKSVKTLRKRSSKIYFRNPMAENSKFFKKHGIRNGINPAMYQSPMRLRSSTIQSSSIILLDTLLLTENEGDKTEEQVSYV

Cc1cc(NC(=O)c2cccc(S(=O)(=O)N[C@H]3CCOC3)c2)ccc1F
EC20 (HepG2): 10 to 30 µM
Cmax [1]: 4380 ng/mL
AUC(0-t) [2]: 16900 ng·h/mL
AUC(0-inf) [3]: 4780 ng·h/mL
half-life [4]: 1.1 h
AUC(0-t) at 24 h [5]: 12000 ng·h/mL
AUC at 24 h [6]: 86900 ng·h/mL
inhibition [7]: 71%
metabolised at 0.25 h, 1 µM [8]: 26%
Tmax [9]: 1 h
Activity (Salmonella typhimurium): Non-Toxic
AUC(0-inf) [10]: 12700 ng·h/mL
Cmax [11]: 1940 ng/mL
Cmax [12]: 3370 ng/mL
bioavailability [13]: 66%
Cmax [14]: 9440 ng/mL
